In ChEMBL document CHEMBL5244268, “Preventing Candida albicans biofilm formation using aromatic-rich piperazines” (Bioorg Med Chem, 2020) one finds Activity, MIC and inhibition data, which are given here for 1 compound.

In brackets after ≈: the same amount, converted by molar mass. Activity calls are given as the source filed them.

In data set [1] the test system is Candida albicans. Description: Antibiofilm activity against Candida albicans ATCC 28366 at 1 ug/ml incubated for 24 to 48 hrs by crystal violet staining based absorbance spectrometry analysis. It counts as functional, organism-based. The note with it: dose 1.0 µg/ml, time 24-48 hrs. Put shortly:
(§1)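 Overnight cultures (37 °C, aerobic, Sabouraud pH 7.0) adjusted to OD660 0.2, mixed 1:1 with two-fold serial dilutions in medium and incubated at 37 °C. Biofilm stained with crystal violet, dye released in 75% ethanol, A550 read. Growth relative to compound-free wells (100%) after blank subtraction. At least two independent experiments in triplicate, t test.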

Data set [2] deals with Candida albicans. The data set can be described thus: Antibiofilm activity against Candida albicans LAM-1 at 4 ug/ml incubated for 24 to 48 hrs by crystal violet staining based absorbance spectrometry analysis. The note with it: dose 4.0 µg/ml, time 24-48 hrs. It counts as functional, organism-based. Put shortly:
as §1

Data set [3] concerns Candida albicans. The data set can be described thus: Antifungal activity against Candida albicans ATCC 28366 assessed as inhibition of fungal growth incubated for 24 hrs by plate count determination. Type of data set: functional. An outline of the steps:
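Biofilm-assay setup (Sabouraud pH 7.0, inoculum OD660 0.2, serial two-fold dilutions, 37 °C). […] Highest value kept when replicates differ. At least two independent experiments in triplicate.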

For data set [4], the system named is Candida albicans. Description: Antifungal activity against Candida albicans ATCC 28366 assessed as reduction in fungal growth at up to 64 ug/ml incubated for 24 hrs by plate count determination. It counts as functional, organism-based. The note with it: dose <= 64.0 µg/ml.
Data set [5] has as its system Candida albicans. The data set can be described thus: Antibiofilm activity against Candida albicans ATCC 28366 assessed as inhibition of biofilm formation at 0.5 to 32 ug/ml incubated for 24 to 48 hrs by crystal violet staining based absorbance spectrometry analysis. The note with it: dose 0.5-32 µg/ml, time 24-48 hrs. Type of data set: functional, organism-based. An outline of the steps: as §1

Data set [6] concerns Candida albicans. Description: Antibiofilm activity against Candida albicans ATCC 28366 assessed as disruption of preformed biofilm incubated for 12 hrs by crystal violet staining based absorbance spectrometry analysis. Type of data set: functional, organism-based. Put shortly: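 Mature biofilms grown 36 to 48 h in Sabouraud pH 7.0 without compound; medium and free cells removed, rinsed with 50 mM PBS pH 7.0, then two-fold serial dilutions in PBS added for 12 h at 37 °C. Residual biofilm stained with crystal violet, dye released in 75% ethanol, A550 read. PBS-treated biofilms as controls.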

The subject of data set [7] is Candida albicans. The data set can be described thus: Antibiofilm activity against Candida albicans ATCC 28366 assessed as reduction in hyphae formation at 4 ug/ml incubated for 4 hrs in spider medium by microscopic analysis. Particulars: dose 4.0 µg/ml. It counts as functional, organism-based. Put shortly: (§2)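 Yeast-form cells grown overnight in YPD at 30 °C. 50 µL inoculated into 5 mL hypha-inducing medium (e.g., Spider: 1% nutrient broth, 1% mannitol, 0.2% K2HPO4, pH 7.2) containing two-fold dilutions, then 4 h at 37 °C. At least 100 cells per replicate counted as hypha (pseudohyphae and intermediates included) or yeast. Compound-free control for maximal conversion. At least two independent experiments in triplicate.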

Data set [8] deals with Candida albicans. Description: Antibiofilm activity against Candida albicans ATCC 28366 assessed as short hyphae formation at 2 ug/ml incubated for 4 hrs in spider medium by microscopic analysis. Type of data set: functional, organism-based. The note with it: dose 2.0 µg/ml. An outline of the steps: as §2
The test system of data set [9] is Candida albicans. The data set can be described thus: Antibiofilm activity against Candida albicans ATCC 28366 assessed as small subpopulation of hyphae formation at 2 ug/ml incubated for 4 hrs in spider medium by microscopic analysis. Type of data set: functional, organism-based. The note with it: dose 2.0 µg/ml. An outline of the steps: as §2
The test system of data set [10] is Candida albicans. Description: Antibiofilm activity against Candida albicans ATCC 28366 assessed as reduction in filamentation by measuring joint hyphae cell elongation at 1 ug/ml incubated for 4 hrs in spider medium by microscopic analysis. It counts as functional, organism-based. Particulars: dose 1.0 µg/ml. Put shortly: as §2
Data set [11] deals with Candida albicans. Description: Antibiofilm activity against Candida albicans ATCC 28366 assessed as inhibition of morphogenesis at 1 to 4 ug/ml incubated for 4 hrs in spider medium by microscopic analysis. It counts as functional, organism-based. Particulars: dose 1-4 µg/ml. Put shortly:
as §2

Data set [12] concerns Candida albicans. The data set can be described thus: Antibiofilm activity against Candida albicans ATCC 28366 assessed as reduction in fungal growth at 1 to 4 ug/ml incubated for 4 hrs in spider medium by plate count determination. Type of data set: functional, organism-based. The note with it: dose 1-4 µg/ml. Put shortly: (§3)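 After the 4 h, 37 °C morphogenesis incubation in Spider medium (YPD overnight inoculum, 50 µL into 5 mL), OD660 measured to follow fungal growth; C. albicans viability confirmed by plate count.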

In data set [13] the test system is Candida albicans. Description: Antibiofilm activity against Candida albicans LAM-1 assessed as reduction in fungal growth at 1 to 4 ug/ml incubated for 4 hrs in spider medium by plate count determination. Particulars: dose 1-4 µg/ml. It counts as functional, organism-based. An outline of the steps: as §3
Data set [14] concerns Candida albicans. Description: Antibiofilm activity against Candida albicans ATCC 28366 assessed as inhibition of filamentation at 2 ug/ml incubated for 4 hrs in Lee's medium by microscopic analysis. Type of data set: functional, organism-based. The note with it: dose 2.0 µg/ml. Put shortly:
as §2

The test system of data set [15] is Candida albicans. The data set can be described thus: Antibiofilm activity against FITC labeled Candida albicans ATCC 28366 in human GMSM-K cells assessed as reduction in fungal adherence to cells incubated for 4 hrs by fluorescence microscopic analysis. It counts as functional, organism-based. The note with it: dose 6-48 µg/ml. An outline of the steps: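 Confluent GMSM-K monolayers (DMEM, 10% FBS) pre-incubated 30 min with two-fold dilutions in DMEM (37 °C, 5% CO2). FITC-labelled yeast (0.03 mg/mL FITC in 0.5 M NaHCO3 pH 8, 30 min, 37 °C) added at MOI 10³ for 4 h. After PBS washes, fluorescence read (ex 495/em 525 nm) as % of compound-free wells. Two independent experiments in triplicate.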

Data set [16] deals with Candida albicans. Description: Antibiofilm activity against Candida albicans ATCC 28366 assessed as inhibition of morphological switching at 1 ug/ml incubated for 4 hrs in YPD medium with fetal bovine serum by microscopic analysis. Type of data set: functional, organism-based. The note with it: dose 1.0 µg/ml. An outline of the steps:
as §2

The subject of data set [17] is Candida albicans. The data set can be described thus: Antibiofilm activity against Candida albicans ATCC 28366 assessed as inhibition of N-acetylglucosamine induced morphological switching at 1 to 4 ug/ml incubated for 4 hrs by microscopic analysis. It counts as functional, organism-based. Particulars: dose 1-4 µg/ml. An outline of the steps: as §2
The subject of data set [18] is Candida albicans. Description: Antibiofilm activity against Candida albicans ATCC 28366 assessed as inhibition of nitrogen deprivation induced morphological switching at 1 to 4 ug/ml incubated for 4 hrs in SLAD media by microscopic analysis. The note with it: dose 1-4 µg/ml. It counts as functional, organism-based. An outline of the steps:
as §2

Data set [19] can be described thus: Cytotoxicity against human B11 cells assessed as reduction in cell viability at 96 ug/ml incubated for 2 hrs by MTT assay. It counts as toxicity, cell-based. Particulars: b11, 2 h, dose 96 µg/ml. An outline of the steps: (§4)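 B11 human oral epithelial cells in K-SFM with bovine pituitary extract and EGF, grown to confluence (1 × 10⁵ cells/well, 37 °C, 5% CO2). Treated with two-fold dilutions from 96 to 1.5 µg/mL for 2 or 24 h, then MTT viability read. Triplicate, mean ± SD.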

A short description of data set [20]: Cytotoxicity against human B11 cells assessed as reduction in cell viability at >=24 ug/ml incubated for 24 hrs by MTT assay. It counts as toxicity, cell-based. The note with it: b11, 24 h, dose > 24 µg/ml. Put shortly: as §4
In general terms: Tetrazolium dyes change colour on reduction, which living cells bring about.

For the compound `c1ccc(COc2ccc(C[C@H]3CN[C@@H](Cc4ccccc4)CN3)cc2)cc1`, the result in [1], in data set [2], in data set [7], in data set [8] and in data set [9] was Active. Also, the MIC in data set [3] came out at 96 mg/L (≈ 258 µM). For the same compound, the outcome in data set [4], in data set [6], in data set [10], in [12] and in data set [13] was inactive. Besides, the inhibition entry in [5], in [11], in [14] and in [16] was “Active” throughout. Besides, the Activity result in [15] is “Dose-Dependent Effect”; in data set [19], “Toxic”; in [20] it was “Toxic”. The inhibition entry in [17] and in data set [18] was “inactive” in each case.

A word on the MIC: it is the smallest concentration in the dilution series that meets the test's criterion for growth inhibition.
